These results are taken from publication PMC3594046 (Bioorganic & medicinal chemistry letters, 2013).

Test [1] has as its target T1, TRβ-LBD / SRC2-2 peptide interaction (Homo sapiens, UniProt P10828).
T1 sequence (P10828 217-461 limits assumed): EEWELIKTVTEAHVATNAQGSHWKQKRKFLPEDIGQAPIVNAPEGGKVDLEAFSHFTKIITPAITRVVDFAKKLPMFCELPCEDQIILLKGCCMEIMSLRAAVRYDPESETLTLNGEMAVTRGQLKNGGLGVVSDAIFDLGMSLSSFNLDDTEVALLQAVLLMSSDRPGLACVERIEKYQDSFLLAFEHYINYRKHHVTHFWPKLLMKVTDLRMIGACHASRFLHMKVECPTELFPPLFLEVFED
The experiment in a line: Fluorescence polarization. It is filed as binding. In short, it runs like this:
(§1)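 Fluorescence polarization competition assays: TRβ-LBD with Texas Red-labelled SRC2-2 peptide, and VDR with SRC2-3 peptide. Test compounds were 3-fold serially diluted in DMSO from a 10,000 μM top concentration and pin-transferred into the assay solutions. Each run was in triplicate and repeated twice, giving 6 replicates. EC50 is reported as the mean with standard deviation.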
Background: Polarisation of emitted light reports the rotation of a fluorescent probe.

Test [2] concerns the target T2, TRα / SRC2-2 interaction (Homo sapiens, UniProt P10827).
T2 sequence (P10827 1-410 isoform P10827-2): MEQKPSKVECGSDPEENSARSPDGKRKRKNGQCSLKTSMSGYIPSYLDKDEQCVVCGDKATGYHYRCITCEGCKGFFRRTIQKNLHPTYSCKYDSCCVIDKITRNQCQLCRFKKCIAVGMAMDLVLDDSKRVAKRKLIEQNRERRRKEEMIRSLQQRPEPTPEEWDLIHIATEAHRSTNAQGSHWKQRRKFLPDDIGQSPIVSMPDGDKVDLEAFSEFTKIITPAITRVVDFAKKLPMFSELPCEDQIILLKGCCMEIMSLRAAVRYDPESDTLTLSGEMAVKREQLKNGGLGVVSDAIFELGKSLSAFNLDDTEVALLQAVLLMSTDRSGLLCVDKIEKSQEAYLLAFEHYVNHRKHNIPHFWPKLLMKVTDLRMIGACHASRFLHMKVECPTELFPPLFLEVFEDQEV
The experiment in a line: FP competition assay, TRα-coactivator. The conditions noted are these: in words. The class given is binding.

Test [3] has as its system PEPCK gene transcription (TR-responsive) in HepG2 cells. The experiment in a line: RT-PCR of T3-induced PEPCK transcription in HepG2 cells. The class given is cell-based. The settings on record: HepG2, co-treated with T3 (100 nM) and compound (1 μM and 100 nM), 24 h. In a few lines: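 HepG2 cells were co-treated for 24 h with T3 (100 nM) and test compound at 1 μM or 100 nM. Controls were a T3 ligand antagonist and a known coactivator antagonist. mRNA was isolated and converted to cDNA, and diluted cDNA was used for real-time PCR of PEPCK. Fold induction was calculated by the ΔΔCt method, with two independent experiments in triplicate and standard errors.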

Test [4] deals with T3, vitamin D receptor (VDR) / SRC2-3 interaction (Homo sapiens, UniProt P11473).
T3 sequence (P11473 1-427): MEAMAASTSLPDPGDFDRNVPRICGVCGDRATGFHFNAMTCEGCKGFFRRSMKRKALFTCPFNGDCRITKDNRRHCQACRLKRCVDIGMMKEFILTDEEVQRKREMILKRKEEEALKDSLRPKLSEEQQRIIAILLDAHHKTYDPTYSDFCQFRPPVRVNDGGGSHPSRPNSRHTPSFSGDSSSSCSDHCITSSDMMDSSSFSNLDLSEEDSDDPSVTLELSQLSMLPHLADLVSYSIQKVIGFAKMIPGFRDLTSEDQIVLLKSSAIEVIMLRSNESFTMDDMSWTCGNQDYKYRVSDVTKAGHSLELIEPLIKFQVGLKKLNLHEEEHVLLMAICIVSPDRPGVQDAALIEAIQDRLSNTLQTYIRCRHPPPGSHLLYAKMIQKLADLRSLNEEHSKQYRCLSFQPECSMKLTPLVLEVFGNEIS
Kind of test: FP competition assay, VDR-SRC2-3 interaction. The class given is binding. In short, it runs like this:
as §1

Some results are limits rather than exact numbers.

By EC50 is commonly meant the concentration giving half of the maximal effect. The low end stands for higher potency in that assay, the high end for lower potency in that assay. In test [1], `CS(=O)(=O)c1ccc(C(=O)NCC(=O)NC23CC4CC(CC(C4)C2)C3)cc1[N+](=O)[O-]` [3{1,1}] had an EC50 of 16 µM.
In test [1], `CCCN(C(=O)CNC(=O)c1ccc(S(C)(=O)=O)c([N+](=O)[O-])c1)c1ccccc1` [3{1,12}] had an EC50 of 6.6 µM.
With `CS(=O)(=O)c1ccc(C(=O)NCC(=O)N(Cc2ccccc2)c2ccccc2)cc1[N+](=O)[O-]` [3{1,13}], the “TRα-COA antagonism compared with TRβ” value in test [2] is “slightly more potency against TRα”.
In the case of `CS(=O)(=O)c1ccc(C(=O)NCC(=O)N(Cc2ccccc2)Cc2ccccc2)cc1[N+](=O)[O-]` [3{1,18}], in test [3], the “Transcription of the PEPCK gene” value is “inhibited by the MSNBA 3{1,18} in dose-dependent manner”. Further, in test [2], the “TRα-COA antagonism compared with TRβ” value is “slightly more potency against TRα”. In test [1], this compound came in with an EC50 of 3.6 µM.
For the compound `CN(C(=O)CNC(=O)c1ccc(S(C)(=O)=O)c([N+](=O)[O-])c1)c1ccccc1` [3{1, 11}], the EC50 in test [1] worked out at 5.8 µM.
In test [1], `CS(=O)(=O)c1ccc(C(=O)NCCCC(=O)NC23CC4CC(CC(C4)C2)C3)cc1[N+](=O)[O-]` [3{3,1}] had an EC50 of 11 µM.
With `CS(=O)(=O)c1ccc(C(=O)NCCCC(=O)N2CCN(c3ccc(C(F)(F)F)cc3)CC2)cc1[N+](=O)[O-]` [3{3,24}], the “Activity against TR-SRC interaction” value in test [1] (FP assay, in words) is “inactive”. Also, it took 7 µM to reach a half-maximal effect in test [4] (EC50).
Regarding `CN(CC(=O)NC12CC3CC(CC(C3)C1)C2)C(=O)c1ccc(S(C)(=O)=O)c([N+](=O)[O-])c1` [3{4,1}], in test [1], the EC50 was above 60 µM.
Same read-out and setting: the same measure for `CCCN(C(=O)CN(C)C(=O)c1ccc(S(C)(=O)=O)c([N+](=O)[O-])c1)c1ccccc1` [{4,12}]: above 60 µM; for `CN(CC(=O)N(Cc1ccccc1)Cc1ccccc1)C(=O)c1ccc(S(C)(=O)=O)c([N+](=O)[O-])c1` [{4, 18}]: above 60 µM.
